Source: ChEMBL document CHEMBL4765317, “Novel bacterial topoisomerase inhibitors derived from isomannide” (Eur J Med Chem, 2020)
Values after ≈ are worked out from the molar mass of the structure shown. Values belong to the compound of their own block, whether it stands above or below them.

Columns and labels:
[1] = biological target: Voltage-gated inwardly rectifying potassium channel KCNH2 (Homo sapiens, UniProt Q12809); experiment: Inhibition of human ERG
Staphylococcus aureus [2] = experiment: Antibacterial activity against Staphylococcus aureus ATCC 29213 assessed as reduction in bacterial growth by CLSI based broth microdilution method; format: functional
Staphylococcus aureus [3] = experiment: Antibacterial activity against cystic fibrosis patient isolate Staphylococcus aureus assessed as reduction in bacterial growth by CLSI based broth microdilution method; format: functional
Staphylococcus aureus [4] = experiment: Antibacterial activity against Staphylococcus aureus USA300 assessed as reduction in bacterial growth by CLSI based broth microdilution method; format: functional
Staphylococcus aureus [5] = experiment: Antibacterial activity against Staphylococcus aureus harboring DNA gyrase D83N mutant assessed as reduction in bacterial growth by CLSI based broth microdilution method; format: functional
Procedure, shortened: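 MIC against an isogenic NBTI-resistant daughter strain carrying a D83N substitution in DNA gyrase, originally selected under NBTI pressure from multidrug-resistant MRSA isolate 3527. CLSI broth microdilution was used, with values in µg/mL.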

[6] = Inhibition of Staphylococcus aureus topoisomerase IV using kDNA as substrate incubated for 30 mins by gel electrophoresis analysis
Staphylococcus aureus [7] = experiment: Selectivity index, fold shift in MIC between parent and mutant; format: functional
Procedure, shortened: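 MICs by CLSI broth microdilution in µg/mL against multidrug-resistant MRSA isolate 3527 (formerly 1095) and its isogenic NBTI-resistant daughter strain carrying a gyrase D83N substitution. Value is the fold shift in MIC between parent and mutant.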

[8] = Inhibition of Staphylococcus aureus DNA gyrase using relaxed pBR322 DNA as substrate incubated for 30 mins by agarose gel electrophoresis method
Staphylococcus aureus [9] = experiment: Antibacterial activity against Staphylococcus aureus 3527 assessed as reduction in bacterial growth by CLSI based broth microdilution method; format: functional
Procedure, shortened: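 Host is a multidrug-resistant MRSA clinical isolate (formerly 1095), the parent of an isogenic D83N gyrase mutant. MIC was read by CLSI broth microdilution and reported in µg/mL.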

Staphylococcus aureus [10] = experiment: Selectivity index, ratio of IC50 for inhibition of Staphylococcus aureus topoisomerase IV to IC50 for inhibition of Staphylococcus aureus DNA gyrase
Procedure, shortened: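 Ratio of S. aureus TopoIV IC50 to S. aureus DNA gyrase IC50, both from gel-based assays. TopoIV read-out was inhibition of decatenation; gyrase read-out was inhibition of supercoiling.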

Streptococcus pyogenes = experiment: Antibacterial activity against Streptococcus pyogenes LSI-1235 assessed as reduction in bacterial growth by CLSI based broth microdilution method; format: functional
Streptococcus pneumoniae [11] = experiment: Antibacterial activity against penicillin-susceptible Streptococcus pneumoniae LSI-4234 assessed as reduction in bacterial growth by CLSI based broth microdilution method; format: functional
Enterococcus faecalis = experiment: Antibacterial activity against Enterococcus faecalis ATCC 29212 assessed as reduction in bacterial growth by CLSI based broth microdilution method; format: functional
Staphylococcus aureus [12] = experiment: Antibacterial activity against methicillin-resistant Staphylococcus aureus DRL-3161 assessed as reduction in bacterial growth by CLSI based broth microdilution method; format: functional
Streptococcus pneumoniae [13] = experiment: Antibacterial activity against penicillin-resistant Streptococcus pneumoniae LSI-4246 assessed as reduction in bacterial growth by CLSI based broth microdilution method; format: functional
Enterococcus faecium [14] = experiment: Antibacterial activity against Vancomycin-susceptible Enterococcus faecium DRL-4193 assessed as reduction in bacterial growth by CLSI based broth microdilution method; format: functional
Enterococcus faecium [15] = experiment: Antibacterial activity against Vancomycin-resistant Enterococcus faecium LSI-3340 assessed as reduction in bacterial growth by CLSI based broth microdilution method; format: functional

Sequence of Voltage-gated inwardly rectifying potassium channel KCNH2 (Q12809 whole entry): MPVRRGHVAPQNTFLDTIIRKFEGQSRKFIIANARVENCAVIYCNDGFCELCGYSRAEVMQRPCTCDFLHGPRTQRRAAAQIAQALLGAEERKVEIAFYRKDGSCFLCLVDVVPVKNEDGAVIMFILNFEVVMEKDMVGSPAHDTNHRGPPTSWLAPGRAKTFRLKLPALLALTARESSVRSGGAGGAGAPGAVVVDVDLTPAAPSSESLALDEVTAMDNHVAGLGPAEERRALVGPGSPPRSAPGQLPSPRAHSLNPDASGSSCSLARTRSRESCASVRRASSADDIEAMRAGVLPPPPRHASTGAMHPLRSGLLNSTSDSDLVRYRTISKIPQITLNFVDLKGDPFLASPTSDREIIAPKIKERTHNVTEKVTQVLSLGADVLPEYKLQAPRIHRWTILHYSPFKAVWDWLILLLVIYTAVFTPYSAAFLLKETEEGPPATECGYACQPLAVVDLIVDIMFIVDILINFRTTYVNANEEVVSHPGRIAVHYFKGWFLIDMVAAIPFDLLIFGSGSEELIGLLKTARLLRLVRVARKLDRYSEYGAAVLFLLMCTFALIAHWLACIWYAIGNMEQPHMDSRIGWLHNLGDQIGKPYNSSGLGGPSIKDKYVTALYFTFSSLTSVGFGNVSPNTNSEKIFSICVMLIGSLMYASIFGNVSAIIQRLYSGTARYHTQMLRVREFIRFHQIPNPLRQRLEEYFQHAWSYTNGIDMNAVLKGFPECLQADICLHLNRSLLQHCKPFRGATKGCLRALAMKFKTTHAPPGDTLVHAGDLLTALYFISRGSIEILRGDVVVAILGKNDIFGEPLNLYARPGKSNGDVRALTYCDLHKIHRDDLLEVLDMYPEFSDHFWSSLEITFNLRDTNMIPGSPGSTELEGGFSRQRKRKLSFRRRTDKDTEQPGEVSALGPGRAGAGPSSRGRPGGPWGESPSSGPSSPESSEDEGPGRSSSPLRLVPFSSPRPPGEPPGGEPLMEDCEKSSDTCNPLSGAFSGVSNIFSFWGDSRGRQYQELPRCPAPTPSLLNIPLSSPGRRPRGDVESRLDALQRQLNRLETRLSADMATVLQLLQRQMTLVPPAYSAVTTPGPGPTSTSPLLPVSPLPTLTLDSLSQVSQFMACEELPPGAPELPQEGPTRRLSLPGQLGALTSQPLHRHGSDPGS

Structure (SMILES): COc1ccc2ncc(F)c(CC[C@]3(O)CC[C@H](NCc4ccc5c(c4)OCCO5)CC3)c2n1
IC50 [1]: 2.3 µM

MIC (Staphylococcus aureus [2]): > 8 µg/mL
MIC (Staphylococcus aureus [3]): > 8 µg/mL
MIC (Staphylococcus aureus [4]): > 8 µg/mL
Structure (SMILES): COc1ccc2nccc(CC[C@@]3(O)CO[C@@H]4[C@@H](NCc5ccc(C)cc5)CO[C@@H]43)c2c1

Structure (SMILES): COc1ccc2ncc(F)c(CC[C@@]3(O)CO[C@@H]4[C@@H](NCc5ccc6c(c5)OCCO6)CO[C@@H]43)c2n1
MIC (Staphylococcus aureus [5]): 4 µg/mL (≈ 8.04 µM)
MIC (Staphylococcus aureus [2]): 0.5 µg/mL (≈ 1 µM)
IC50 ([6]; read-out: IC50): 2.6 µM
IC50 [1]: 20 µM
MIC (Staphylococcus aureus [3]): 1 µg/mL (≈ 2.01 µM)
Ratio (Staphylococcus aureus [7]): 4
IC50 [8]: 0.2 µM
MIC (Staphylococcus aureus [4]): 1 µg/mL (≈ 2.01 µM)
MIC (Staphylococcus aureus [9]): 1 µg/mL (≈ 2.01 µM)
Ratio IC50 (Staphylococcus aureus [10]): 13

Structure (SMILES): COc1ccc2ncc(F)c(CC[C@]3(O)CC[C@H](NCc4ccc(Cl)c(Cl)c4)CC3)c2n1
IC50 [1]: 3.8 µM

Structure (SMILES): COc1ccc2ncc(F)c(CC[C@H]3OC[C@H](NCc4ccc(Cl)c(Cl)c4)CO3)c2n1
IC50 [1]: 7.9 µM

Structure (SMILES): COc1ccc2ncc(F)c(CC[C@@]3(O)CO[C@@H]4[C@@H](NCc5ccc(Cl)c(Cl)c5)CO[C@@H]43)c2n1
MIC (Staphylococcus aureus [5]): 4 µg/mL (≈ 7.87 µM)
MIC (Staphylococcus aureus [2]): ≤ 0.25 µg/mL
IC50 ([6]; read-out: IC50): 2.9 µM
MIC (Staphylococcus aureus [3]): 0.5 µg/mL (≈ 0.984 µM)
IC50 [8]: 0.2 µM
MIC (Staphylococcus aureus [4]): 0.5 µg/mL (≈ 0.984 µM)
MIC (Staphylococcus aureus [9]): 0.25 µg/mL (≈ 0.492 µM)

Structure (SMILES): COc1ccc2ncc(F)c(CC[C@]3(O)CC[C@@H](NCc4ccc5c(c4)OCCO5)CC3)c2n1
IC50 [1]: 2.2 µM

Structure (SMILES): COc1ccc2ncc(F)c(CC[C@@]3(O)CO[C@@H]4[C@@H](NCc5ccc(C)cc5)CO[C@@H]43)c2n1
MIC (Staphylococcus aureus [5]): 16 µg/mL (≈ 35.3 µM)
MIC (Staphylococcus aureus [2]): 1 µg/mL (≈ 2.21 µM)
IC50 ([6]; read-out: IC50): 7.5 µM
MIC (Staphylococcus aureus [3]): 2 µg/mL (≈ 4.41 µM)
Ratio (Staphylococcus aureus [7]): 8
IC50 [8]: 0.18 µM
MIC (Staphylococcus aureus [4]): 2 µg/mL (≈ 4.41 µM)
MIC (Staphylococcus aureus [9]): 2 µg/mL (≈ 4.41 µM)
Ratio IC50 (Staphylococcus aureus [10]): 42

MIC (Staphylococcus aureus [2]): 16 µg/mL (≈ 33.4 µM)
MIC (Staphylococcus aureus [3]): 16 µg/mL (≈ 33.4 µM)
MIC (Staphylococcus aureus [4]): 16 µg/mL (≈ 33.4 µM)
Structure (SMILES): COc1ccc2nccc(CC[C@@]3(O)CO[C@@H]4[C@@H](NCc5ccc6c(c5)OCCO6)CO[C@@H]43)c2c1

Structure (SMILES): COc1ccc2ncc(F)c(CC[C@@]3(O)CO[C@@H]4[C@@H](NCc5ccc6c(n5)NC(=O)CO6)CO[C@@H]43)c2n1
MIC (Staphylococcus aureus [5]): 8 µg/mL (≈ 15.6 µM)
MIC (Staphylococcus aureus [2]): 2 µg/mL (≈ 3.91 µM)
IC50 [6]: Not Active
IC50 [1]: 12 µM
MIC (Staphylococcus aureus [3]): 2 µg/mL (≈ 3.91 µM)
Ratio (Staphylococcus aureus [7]): 8
IC50 [8]: 0.54 µM
MIC (Staphylococcus aureus [4]): 1 µg/mL (≈ 1.95 µM)
MIC (Staphylococcus aureus [9]): 1 µg/mL (≈ 1.95 µM)

MIC (Staphylococcus aureus [2]): > 8 µg/mL
MIC (Staphylococcus aureus [3]): > 8 µg/mL
MIC (Staphylococcus aureus [4]): > 8 µg/mL
Structure (SMILES): COc1ccc2nccc(CC[C@@]3(O)CO[C@@H]4[C@@H](NCc5ccccc5)CO[C@@H]43)c2c1

Structure (SMILES): COc1ccc2ncc(F)c(CC[C@H]3OC[C@H](NCc4cc5c(cn4)OCCO5)CO3)c2n1
IC50 [1]: 15 µM

Structure (SMILES): COc1ccc2ncc(F)c(CC[C@H]3OC[C@H](NCc4ccc5c(c4)OCCO5)CO3)c2n1
MIC (Streptococcus pyogenes): ≤ 0.06 µg/mL
MIC (Streptococcus pneumoniae [11]): 0.25 µg/mL (≈ 0.549 µM)
MIC (Staphylococcus aureus [5]): 4 µg/mL (≈ 8.78 µM)
MIC (Staphylococcus aureus [2]): < 0.25 µg/mL
IC50 ([6]; read-out: IC50): 1 µM
MIC (Enterococcus faecalis): 0.5 µg/mL (≈ 1.1 µM)
IC50 [1]: 8 µM
MIC (Staphylococcus aureus [3]): 0.25 µg/mL (≈ 0.549 µM)
MIC (Staphylococcus aureus [12]): ≤ 0.06 µg/mL
MIC (Streptococcus pneumoniae [13]): ≤ 0.06 µg/mL
MIC (Enterococcus faecium [14]): 0.12 µg/mL (≈ 0.263 µM)
Ratio (Staphylococcus aureus [7]): > 16
IC50 [8]: 0.03 µM
MIC (Staphylococcus aureus [4]): 0.125 µg/mL (≈ 0.274 µM)
MIC (Enterococcus faecium [15]): 0.12 µg/mL (≈ 0.263 µM)
MIC (Staphylococcus aureus [9]): ≤ 0.25 µg/mL
Ratio IC50 (Staphylococcus aureus [10]): 33
